# An excerpt weighted towards active compounds, which were near 1.4% of everything screened.
# TbMetRS inhib = blocks T. brucei methionyl-tRNA synthetase activity; purified T. brucei MetRS, ATP depletion, Kinase-Glo luminescence; inhibition, % at 11.9 µM; hit rate 0.4% among 360,000;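 active = inhibition above a per-plate cutoff of the control wells' mean inhibition plus 3 SD, cut at about 5.5% in these data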
#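 Dosing: 11.9 µM single point; system: parasite MetRS enzyme; technique: luminescence of leftover ATP; times: 15 min enzyme-compound preincubation, 2 h reaction, 10 min detection, 25 °C; replicates: each compound tested once; read-out basis: percent inhibition relative to median high and low control wells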
# Efflux pump mplx = inhibitors of Candida antifungal efflux pumps expressed in yeast. S. cerevisiae Candida pump triplex, Nile Red efflux. inhibition, % at 10 µM. hit rate 0.44% among 330,000;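 active = plate passing quality check with inhibition over a set limit, or well fluorescence over plate mean plus 4 SD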;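 note: Nile Red retained in pooled yeast measured as flow cytometry median fluorescence; higher means more Nile Red kept so more efflux inhibition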
# CR mimetic SO = yeast age-related superoxide inhibition as caloric restriction mimetic | S. cerevisiae aged cells, superoxide DHE fluorescence; hits give low values | superoxide response (% of plate mean), % at 10 µM | hit rate 0.18% among 330,000;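 active = superoxide response under a set limit, about three screen SD below normal, cut at about 65% in these data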;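 note: yeast aged for seven days with compound at 30 °C before DHE staining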
# IDE cell activ = activators of human insulin-degrading enzyme in cells | HEK cells, FAbeta-B cleavage, fluorescence polarization; 0% vehicle, 100% cell-free pure enzyme wells | activation, % at 5.96 µM | hit rate 0.073% among 340,000 | AID 493087;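 active = activation above the mean of all tested compounds plus 3 SD, set per screening campaign, cut at about 17% in these data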
# HDAC3 inh = blocks human histone deacetylase 3. hit rate 0.15% among 320,000. recombinant HDAC3, fluorogenic peptide/trypsin coupled, fluorescence. inhibition, % at 8.3 µM; in the data active = inhibition above about 26%, passing the limit was not always enough
# IDE inh = inhibits human insulin-degrading enzyme in HEK cells; P14735; AID 434962; inhibition, % at 5.59 µM; hit rate 0.41% among 320,000; FAbetaB cleavage, fluorescence polarization;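 active = percent inhibition above the average of all tested compounds plus 3 SD, set per screening campaign, cut at about 16% in these data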;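 note: IDE supplied by intact live HEK cells; FP after avidin binding of uncleaved biotin substrate so inhibition keeps polarization high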
# TbMetRS confirm = confirmation of Trypanosoma brucei MetRS inhibitors | shares compounds with TbMetRS inhib | T. brucei MetRS enzyme, luminescence (ATP depletion) | inhibition, % at 11.9 µM | hit rate 93% among 1,400 | AID 624412; in the data active = inhibition above about 7%
# Jurkat cytotox = Jurkat T cell cytotoxicity for MetRS hits. shares compounds with TbMetRS inhib. Jurkat cells viability, ATP luminescence. inhibition, % at 8.3 µM. hit rate 12% among 1,400. AID 624413; in the data active = inhibition above about 15%
# Tb MetRS inh FP = T. brucei MetRS inhibition, orthogonal assay. hit rate 44% among 1,400. purified T. brucei MetRS, fluorescence polarization. shares compounds with TbMetRS inhib. AID 651607. inhibition, % at 11.9 µM; in the data active = inhibition above about 17%
# Hits are given with their value; 0 = inactive; - = not tested or not shown.
SMILES,TbMetRS inhib,Efflux pump mplx,CR mimetic SO,IDE cell activ,HDAC3 inh,IDE inh,TbMetRS confirm,Jurkat cytotox,Tb MetRS inh FP
Cc1cc(NC(=O)CCC(=O)N(Cc2ccco2)C(C(=O)NC2CCCC2)c2ccccc2F)no1 (stereo unspecified),0,0,0,0,0,0,-,-,-
CCOC(=O)C1(C(C)(C)CC)CC(CSc2nc3ccccc3[nH]2)OC1=O (stereo unspecified),5.7,0,0,0,0,0,15.5,0,0
CNC(=S)NNC(=O)c1ccc(=O)n(Cc2ccc(Cl)cc2Cl)c1,7.8,0,0,0,0,0,20.0,0,0
CCCC(=O)N(Cc1cc(=O)[nH]c2ccccc12)c1ccccc1C,0,0,0,0,0,0,-,-,-
Cn1c(SCC(=O)Nc2ccc3cn[nH]c3c2)nnc1-c1cnccn1,7.8,0,0,0,0,0,14.2,0,0
COc1cccc(NC(=O)Nc2nnc(Cc3ccc(OC)c(OC)c3)s2)c1,0,0,0,0,0,0,-,-,-
Cc1cc(NC(=O)COC(=O)CCCOc2ccc(Cl)cc2C)no1,6.5,0,0,0,0,0,11.5,0,0
CN(C)c1ccc(-c2ccnc3c2CC(C)(C(=O)NCc2cccc(Cl)c2)O3)cc1 (stereo unspecified),0,-,-,-,-,-,-,-,-
COc1cc(C(=O)C(=O)N2CCC(Cc3ccccc3)CC2)cc2ccccc12,0,-,-,-,-,-,-,-,-
CCOC(=O)CSc1ccc(-c2nc3ccccc3[nH]2)cn1,9.2,0,0,0,0,0,19,0,0
O=C(Nc1ccccc1)Nc1ncc([N+](=O)[O-])s1,6.4,-,-,0,-,-,10,63,0
COc1ccccc1-c1ccc(/C=C2/C=C(C)OC2=O)o1,0,0,0,0,0,0,-,-,-
O=C(NCc1cccc(C(F)(F)F)c1)c1cc(-c2ccccc2)nn1CC1CC(c2cccnc2)=NO1 (stereo unspecified),0,-,-,0,0,0,-,-,-
O=C(NNC(=O)c1cc(-c2ccc(Cl)cc2Cl)nc2ccccc12)Nc1ccccc1,39,0,0,0,0,0,95,0,80
CC(C)Oc1ccc(S(=O)(=O)N2CCOCC2)cc1NC(=O)C1COc2ccccc2O1 (stereo unspecified),0,0,0,0,-,0,-,-,-
CCOC(=O)N1CCC(Nc2c(Nc3ccc(F)cc3)c(=O)c2=O)CC1,36.2,0,0,0,0,0,76.6,0,40.3
CCN(CC)CCNC(=O)CN1C(=O)CSc2ccc(S(=O)(=O)N3CCOCC3)cc21,0,-,-,-,-,-,-,-,-
COC(=O)C1=C(CS(=O)(=O)c2ccccc2)NC(=O)NC1c1ccccc1 (stereo unspecified),0,0,0,0,0,0,-,-,-
CCOC(=O)Cc1nnc(NC(=O)Nc2ccccc2)s1,16,0,0,0,0,0,23,0,0
Cc1nc(NC(=O)CSc2ccc(-c3nc4ccccc4[nH]3)cn2)sc1C,19,0,0,0,0,0,36,0,0
COC(=O)C1=C(N)Oc2cc(C)n(Cc3ccco3)c(=O)c2C1c1cccc(Cl)c1 (stereo unspecified),52,0,0,0,0,0,0,0,0
O=C(N/N=C\c1ccc(Cl)s1)c1ccc(Cn2cccn2)o1,0,0,0,0,0,0,-,-,-
CCN(CC)S(=O)(=O)c1ccc(N2CCOCC2)c(NCC(=O)Nc2ccc(F)cc2)c1,22.1,0,0,0,0,0,32.7,0,0
C=CC(=O)Nc1cccc(Oc2ncnc3[nH]cc(-c4cnc5ccccc5c4)c23)c1,8.6,0,0,0,0,0,30,0,21
CN1CCN(NC(=O)c2cccc(Br)c2)CC1,0,0,0,0,0,0,-,-,-
SMILES,TbMetRS inhib,Efflux pump mplx,CR mimetic SO,IDE cell activ,HDAC3 inh,IDE inh,TbMetRS confirm,Jurkat cytotox,Tb MetRS inh FP
COc1ccc(-n2cc(CNCC3CCOCC3)c(-c3cccc(F)c3)n2)cc1,0,0,0,0,0,0,-,-,-
CC(C)C[C@H]1CNC(=S)N1C[C@H]1CCCN1C[C@H](CC(C)C)N1C[C@H](Cc2ccc(O)cc2)N(CC2CCCCCC2)C1=S,0,-,-,-,-,-,-,-,-
COc1cccc(Nc2nc3ccccc3c(=O)[nH]2)c1,8.6,0,0,0,0,0,17.8,0,0
Cc1cc(NS(=O)(=O)c2ccc(NC(=O)Nc3ccccc3)cc2)no1,8.4,0,0,0,0,0,16.1,0,0
OC(c1ccc(Cl)cc1)c1ncc(-c2cccc(C(F)(F)F)c2)[nH]1 (stereo unspecified),0,-,-,-,-,-,-,-,-
Cc1cc(/C=C(/C#N)c2nc3ccccc3[nH]2)c(C)n1-c1ccccc1C(=O)O,0,0,0,0,-,0,-,-,-
C=CCn1c(COc2ccccc2F)nnc1SCC(=O)c1c[nH]c2ccccc12,13.5,0,0,0,0,0,17.4,0,0
Cc1ccc(C)c(OCCC(=O)Nc2cccc(S(=O)(=O)NC3=NCCCCC3)c2)c1,7.0,0,0,0,0,0,22.3,0,18.5
O=C(CCN1C(=O)c2ccccc2C1=O)Oc1ccc2ccccc2c1,0,0,0,0,0,0,-,-,-
C=CCNC(=S)NNC(=O)Cn1c(-c2ccccc2)cc(=O)n2ncnc12,10.1,0,0,0,0,0,17.0,0,0
Cc1cccc(C)c1-n1nnnc1-c1nc2cc3ccccc3cc2[nH]c1=O,54,-,-,-,-,-,56,70,19
CC(C)(C)c1ccc(CC(=O)N2CCC2(C)C(=O)NS(=O)(=O)c2ccc(C#N)cc2)cc1 (stereo unspecified),0,-,-,-,-,-,-,-,-
O=C(Nc1ccc(Br)cc1)c1cccc(-n2cnnn2)c1,6.5,0,0,0,0,0,13,0,0
Clc1cc(Br)ccc1OCCCn1ccnc1,9.9,0,0,0,0,0,17,0,0
COc1ccc(CC(=O)OCC(=O)Nc2ccc(Br)cc2)cc1,11,0,0,0,0,0,31,0,25
N#Cc1nc(COc2ccc(Cl)cc2Cl)oc1N1CCN(c2ccccc2)CC1,0,0,0,0,0,0,-,-,-
Cc1ccc2nc(-c3ccc(SCC(=O)Nc4ccc5c(c4)OCCO5)nc3)[nH]c2c1,7.4,0,0,0,0,0,8.6,0,18
Cc1csc(CNc2ncnc3ccc(-c4ccccc4Cl)cc23)c1,6.0,0,0,0,0,0,24.6,0,20.5
c1ccc(CCNc2ncnc3ccccc23)cc1,0,0,0,0,0,0,-,-,-
Cc1nc2c(OCc3ccc(C#N)cc3)cccn2c1N(C)Cc1cccs1,0,-,-,-,-,-,-,-,-
CCSC(=S)Nc1c(C)n(C)n(-c2ccccc2)c1=O,0,0,0,0,0,0,-,-,-
COc1ccc(Cl)cc1Nc1nc(NCCO)nc(N2CCCC2)n1,0,0,0,0,0,0,-,-,-
O=C(CSc1nnc(NC(=O)c2ccccc2F)s1)NCC1CCCO1 (stereo unspecified),0,0,0,0,0,0,-,-,-
Cc1cc(C)nc(NS(=O)(=O)c2ccc(NC(=O)Nc3ccccc3)cc2)n1,13.3,0,0,0,0,0,15.7,0,0
CCCCCCOc1ccc(/C(N)=N/O)cc1,0,0,0,0,0,0,-,-,-
